Consider five compounds from ChEMBL document CHEMBL1152293, “Discovery of novel, potent and bioavailable proline-urea based macrocyclic HCV NS3/4A protease inhibitors” (Bioorg Med Chem Lett, 2008).

Structures are written as SMILES. Some results are limits rather than exact numbers.

Test system in one data set: not listed separately
Briefly: Inhibition of full length HCV NS3/4A protease.
Settings: not given
The arrangement: species or system Hepacivirus hominis.
As usually defined, the Ki is the equilibrium dissociation constant of an inhibitor or competing ligand from its target. On to `COc1ccc2c(O[C@@H]3C[C@H]4C(=O)N[C@]5(C(=O)O)C[C@H]5/C=C\CCCCCN(C)C(=O)N4C3)cc(-c3ccccc3)nc2c1`, for which affinity was put at a Ki of 10 nM.

With `COc1ccc2c(O[C@@H]3C[C@H]4C(=O)N[C@]5(C(=O)O)C[C@H]5/C=C\CCCCCN(NC(=O)OC(C)(C)C)C(=O)N4C3)cc(-c3ccccc3)nc2c1`, the Ki amounted to 600 nM.

`COc1ccc2c(O[C@@H]3C[C@H]4C(=O)N[C@]5(C(=O)O)C[C@H]5/C=C\CCCCC[C@H](NC(=O)OC(C)(C)C)C(=O)N4C3)cc(-c3ccccc3)nc2c1` yielded an inhibitory constant (Ki) of 11 nM.

Still in this data set, the particulars now being: read-out: Ki.
For the compound `COc1ccc2c(O[C@@H]3C[C@H]4C(=O)N[C@]5(C(=O)NS(=O)(=O)C6CC6)C[C@H]5/C=C\CCCCCN(C)C(=O)N4C3)cc(-c3nc(C(C)C)cs3)nc2c1`, the inhibitory constant (Ki) was 12 nM.

Turning to `COc1ccc2c(O[C@@H]3C[C@H]4C(=O)N[C@]5(C(=O)NS(=O)(=O)C6CC6)C[C@H]5/C=C\CCCCNC(=O)N4C3)cc(-c3nc(C(C)C)cs3)nc2c1`, the Ki stood at 0.5 nM.

The subject of another data set is Hepatitis C virus. Briefly: Antiviral activity against HCV infected in human Huh7 cells after 48 hrs by luciferase based replicon assay. The note with it: Huh-7, 48 h. The data set is classed as functional, organism-based, Hepacivirus hominis.
As a reminder, the EC50 is the concentration needed to bring the measured effect to its halfway point. Read a low EC50 as higher potency in that assay. In the case of `COc1ccc2c(O[C@@H]3C[C@H]4C(=O)N[C@]5(C(=O)NS(=O)(=O)C6CC6)C[C@H]5/C=C\CCCCCN(C)C(=O)N4C3)cc(-c3nc(C(C)C)cs3)nc2c1`, the concentration for a half-maximal effect (EC50) is 700 nM.

In the case of `COc1ccc2c(O[C@@H]3C[C@H]4C(=O)N[C@]5(C(=O)NS(=O)(=O)C6CC6)C[C@H]5/C=C\CCCCNC(=O)N4C3)cc(-c3nc(C(C)C)cs3)nc2c1`, the EC50 is 5 nM. This EC50 lies about 140-fold lower than the previous one.

For the compound `COc1ccc2c(O[C@@H]3C[C@H]4C(=O)N[C@]5(C(=O)O)C[C@H]5/C=C\CCCCCN(C)C(=O)N4C3)cc(-c3ccccc3)nc2c1`, the EC50 was determined as 4500 nM. Against the preceding compound, the EC50 is about 900-fold higher.

As to `COc1ccc2c(O[C@@H]3C[C@H]4C(=O)N[C@]5(C(=O)O)C[C@H]5/C=C\CCCCCN(NC(=O)OC(C)(C)C)C(=O)N4C3)cc(-c3ccccc3)nc2c1`, the EC50 was more than 10000 nM.

For `COc1ccc2c(O[C@@H]3C[C@H]4C(=O)N[C@]5(C(=O)O)C[C@H]5/C=C\CCCCC[C@H](NC(=O)OC(C)(C)C)C(=O)N4C3)cc(-c3ccccc3)nc2c1`, the EC50 stood at 77 nM.

Test system in another data set: not listed separately
The experiment in a line: Clearance in Sprague-Dawley rat at 2 mg/kg, iv. In kind it is ADME, organism-based. The arrangement: dose 2 mg/kg, route intravenous. The note with it: in vivo. The essentials: (§1)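 Male Sprague–Dawley rats (n = 2 per route) received a single intravenous dose of 2 mg/kg or an oral dose of 10 mg/kg in 50% PEG-400 in water. Plasma levels were averaged, and PK parameters were calculated. Bioavailability was derived from the iv and oral arms.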
As usually defined, the clearance is the volume of plasma or blood freed of the substance per unit of time. Read a low clearance as a low capacity for elimination. In turn, `COc1ccc2c(O[C@@H]3C[C@H]4C(=O)N[C@]5(C(=O)NS(=O)(=O)C6CC6)C[C@H]5/C=C\CCCCNC(=O)N4C3)cc(-c3nc(C(C)C)cs3)nc2c1` had a clearance of 15.7 mL/min/kg.

Test system in another data set: not listed separately
Briefly: Volume of distribution in Sprague-Dawley rat at 2 mg/kg, iv. The note with it: in vivo. In kind it is ADME, organism-based. The arrangement: dose 2 mg/kg, route intravenous. The essentials:
as §1
One may read the Vd as the apparent volume that relates the amount in the body to the concentration in plasma or blood. Regarding `COc1ccc2c(O[C@@H]3C[C@H]4C(=O)N[C@]5(C(=O)NS(=O)(=O)C6CC6)C[C@H]5/C=C\CCCCNC(=O)N4C3)cc(-c3nc(C(C)C)cs3)nc2c1`, the Vd turned out to be 1.6 L/kg.

Test system in a further data set: not listed separately
The experiment in a line: AUC in Sprague-Dawley rat at 2 mg/kg, iv. In kind it is ADME, organism-based. The arrangement: dose 2 mg/kg, route intravenous. The note with it: plasma. The essentials: as §1
Broadly, the AUC is the area under the concentration-time curve, a measure of exposure. Low readings indicate less exposure, high ones more exposure. `COc1ccc2c(O[C@@H]3C[C@H]4C(=O)N[C@]5(C(=O)NS(=O)(=O)C6CC6)C[C@H]5/C=C\CCCCNC(=O)N4C3)cc(-c3nc(C(C)C)cs3)nc2c1` registered an exposure (AUC) of 3 µM·h.

Test system in another data set: not listed separately
Briefly: AUC in Sprague-Dawley rat at 10 mg/kg, po. In kind it is ADME, organism-based. The arrangement: dose 10 mg/kg, route oral. As to conditions: plasma. The procedure, abridged: as §1
Turning to `COc1ccc2c(O[C@@H]3C[C@H]4C(=O)N[C@]5(C(=O)NS(=O)(=O)C6CC6)C[C@H]5/C=C\CCCCNC(=O)N4C3)cc(-c3nc(C(C)C)cs3)nc2c1`, the area under the curve (AUC) worked out at 0.19 µM·h.

Test system in a further data set: not listed separately
Briefly: Cmax in Sprague-Dawley rat at 10 mg/kg, po. In kind it is ADME, organism-based. The arrangement: dose 10 mg/kg, route oral. The note with it: in vivo. The procedure, abridged: as §1
Broadly, the Cmax is the highest concentration seen after dosing. The compound `COc1ccc2c(O[C@@H]3C[C@H]4C(=O)N[C@]5(C(=O)NS(=O)(=O)C6CC6)C[C@H]5/C=C\CCCCNC(=O)N4C3)cc(-c3nc(C(C)C)cs3)nc2c1` gave a Cmax of 26 nM.

Test system in another data set: not listed separately
Briefly: Tmax in Sprague-Dawley rat at 10 mg/kg, po. The data set is classed as ADME, organism-based. As to conditions: in vivo. The arrangement: dose 10 mg/kg, route oral. The essentials: as §1
As usually defined, the Tmax is the time from dosing to the highest level. `COc1ccc2c(O[C@@H]3C[C@H]4C(=O)N[C@]5(C(=O)NS(=O)(=O)C6CC6)C[C@H]5/C=C\CCCCNC(=O)N4C3)cc(-c3nc(C(C)C)cs3)nc2c1`: the Tmax stood at 2 h.

Test system in a further data set: not listed separately
Briefly: Half life in Sprague-Dawley rat at 10 mg/kg, po. In kind it is ADME, organism-based. The arrangement: dose 10 mg/kg, route oral. The note with it: in vivo. The procedure, abridged:
as §1
As a reminder, the half-life is the time in which the quantity being followed falls by half. A low value points to fast loss. In turn, `COc1ccc2c(O[C@@H]3C[C@H]4C(=O)N[C@]5(C(=O)NS(=O)(=O)C6CC6)C[C@H]5/C=C\CCCCNC(=O)N4C3)cc(-c3nc(C(C)C)cs3)nc2c1` gave a half-life of 228 min.

Test system in a further data set: not listed separately
The experiment in a line: Oral bioavailability in Sprague-Dawley rat at 10 mg/kg. In kind it is ADME, organism-based. The note with it: in vivo. The essentials:
as §1
The term bioavailability denotes the share of a dose that reaches the circulation, judged against a reference dose that is usually intravenous. A higher bioavailability goes with good availability. Take `COc1ccc2c(O[C@@H]3C[C@H]4C(=O)N[C@]5(C(=O)NS(=O)(=O)C6CC6)C[C@H]5/C=C\CCCCNC(=O)N4C3)cc(-c3nc(C(C)C)cs3)nc2c1`: the bioavailability came out at 1.3%.

Test system in a further data set: not listed separately
Briefly: Apparent permeability across apical to basolateral side in human Caco-2 cells. In kind it is ADME, cell-based.
Settings: not given
In general terms: Caco-2 cells form a polarised layer with tight junctions and transporters.
Broadly, the Papp A→B is how fast a substance crosses the layer from the apical side. As for `COc1ccc2c(O[C@@H]3C[C@H]4C(=O)N[C@]5(C(=O)NS(=O)(=O)C6CC6)C[C@H]5/C=C\CCCCNC(=O)N4C3)cc(-c3nc(C(C)C)cs3)nc2c1`, the Papp A→B was found to be 3 ×10⁻⁶ cm/s.

Test system in another data set: not listed separately
The experiment in a line: Ratio of drug level in liver to plasma of Sprague-Dawley rat at 10 mg/kg, po after 6 hrs.
Settings: not given
For the compound `COc1ccc2c(O[C@@H]3C[C@H]4C(=O)N[C@]5(C(=O)NS(=O)(=O)C6CC6)C[C@H]5/C=C\CCCCNC(=O)N4C3)cc(-c3nc(C(C)C)cs3)nc2c1`, the liver/plasma ratio at 6 h is 9.5.
